Assay results reported in ChEMBL document CHEMBL4834420, “Projected Dose Optimization of Amino- and Hydroxypyrrolidine Purine PI3Kδ Immunomodulators” (J Med Chem, 2021).
Converted amounts (≈) assume the structure as drawn.

How the values were obtained:
[1] = target: PI3-kinase p110-delta/p85-alpha (Homo sapiens, UniProt O00329); assay: Inhibition of N-terminal His6-tagged recombinant full length human p110delta/untagged recombinant full length human p85alpha expressed in baculovirus infected Sf21 insect cells using PIP2 as substrate preincubated for 15 mins followed by substrate addition and measured after 1 hr by HTRF assay
[2] = Lipophilicity, log D of the compound by HPLC analysis; format: physicochemical
[3] = Oral bioavailability in Wistar Han rat; format: ADME, organism-based; conditions: in vivo
[4] = target: T1, Phosphatidylinositol 4,5-bisphosphate 3-kinase catalytic subunit delta isoform (Homo sapiens, UniProt O00329); assay: Inhibition of PI3Kdelta in human whole blood assessed as reduction in antihuman IgE antibody-stimulated CD63 expression preincubated for 30 mins followed by antihuman IgE antibody stimulation and measured after 20 mins by FACS analysis; format: tissue-based
T1 sequence (O00329 whole entry): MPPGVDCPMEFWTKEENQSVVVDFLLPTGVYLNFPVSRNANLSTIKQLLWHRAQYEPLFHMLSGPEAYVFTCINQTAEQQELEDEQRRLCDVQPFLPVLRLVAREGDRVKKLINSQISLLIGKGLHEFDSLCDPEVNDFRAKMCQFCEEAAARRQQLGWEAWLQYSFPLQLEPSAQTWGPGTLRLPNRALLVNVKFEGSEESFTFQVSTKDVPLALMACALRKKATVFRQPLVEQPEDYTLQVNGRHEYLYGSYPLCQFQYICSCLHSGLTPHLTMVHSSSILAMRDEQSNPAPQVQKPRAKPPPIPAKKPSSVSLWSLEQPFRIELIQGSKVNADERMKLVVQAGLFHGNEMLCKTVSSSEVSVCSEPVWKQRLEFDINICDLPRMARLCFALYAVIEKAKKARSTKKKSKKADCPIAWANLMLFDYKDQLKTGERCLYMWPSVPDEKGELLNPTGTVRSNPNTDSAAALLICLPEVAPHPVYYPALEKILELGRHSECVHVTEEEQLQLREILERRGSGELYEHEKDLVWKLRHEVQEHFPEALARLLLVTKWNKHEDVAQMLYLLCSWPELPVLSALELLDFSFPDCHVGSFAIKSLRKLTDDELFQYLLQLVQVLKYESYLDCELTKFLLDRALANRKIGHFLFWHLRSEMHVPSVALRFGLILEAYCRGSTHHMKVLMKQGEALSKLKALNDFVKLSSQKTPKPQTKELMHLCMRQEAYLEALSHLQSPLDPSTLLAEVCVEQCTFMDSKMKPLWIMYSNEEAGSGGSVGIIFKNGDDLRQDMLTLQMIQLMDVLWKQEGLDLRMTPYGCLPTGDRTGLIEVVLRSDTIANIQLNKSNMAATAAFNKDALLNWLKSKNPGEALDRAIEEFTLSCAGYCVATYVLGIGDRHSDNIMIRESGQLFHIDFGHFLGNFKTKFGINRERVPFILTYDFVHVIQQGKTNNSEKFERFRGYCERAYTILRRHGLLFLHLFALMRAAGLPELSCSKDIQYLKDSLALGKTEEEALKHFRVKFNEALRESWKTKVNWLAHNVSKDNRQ
Outline: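 Blood from healthy human volunteer donors, pre-incubated with compound (DMSO, varying concentrations) for 30 min at 37 °C. Basotest reagent B added for 30 min at 37 °C, then goat anti-human IgE (50 ng/mL in reagent A before addition) for 20 min at 37 °C. Stopped on ice, stained for CD63/IgE/CD203c/CD45 (20 min, 4 °C), RBC-lysed, and read by flow cytometry. IgE+ basophils gated, CD63+ scored; IC50 from sigmoidal fit of % inhibition.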

[5] = target: Voltage-dependent L-type calcium channel subunit alpha-1C (Homo sapiens, UniProt Q13936); assay: Inhibition of Cav1.2 (unknown origin)
[6] = target: T2, Cytochrome P450 1A2 (Homo sapiens, UniProt P05177); assay: Inhibition of CYP1A2 (unknown origin); format: ADME
T2 sequence (P05177 whole entry): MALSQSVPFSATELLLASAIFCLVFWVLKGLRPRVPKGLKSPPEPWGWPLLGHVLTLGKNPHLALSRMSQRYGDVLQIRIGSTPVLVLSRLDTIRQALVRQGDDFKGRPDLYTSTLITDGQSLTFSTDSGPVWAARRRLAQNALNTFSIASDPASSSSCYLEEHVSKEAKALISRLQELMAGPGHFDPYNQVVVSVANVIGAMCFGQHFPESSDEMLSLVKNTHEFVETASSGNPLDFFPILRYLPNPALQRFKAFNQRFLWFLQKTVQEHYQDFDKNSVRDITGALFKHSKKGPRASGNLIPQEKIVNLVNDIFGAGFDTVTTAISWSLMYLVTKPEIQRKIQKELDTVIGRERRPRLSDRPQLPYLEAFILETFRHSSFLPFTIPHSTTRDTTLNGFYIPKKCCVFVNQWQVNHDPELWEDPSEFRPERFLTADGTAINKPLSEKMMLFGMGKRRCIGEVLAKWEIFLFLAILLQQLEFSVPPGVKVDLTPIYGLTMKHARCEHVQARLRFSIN

[7] = Protein binding in C57BL/6 mouse plasma; format: ADME, cell-free; conditions: read-out: PPB (converted)
[8] = Solubility of compound in stimulated intestinal fluid; format: physicochemical; conditions: simulated intestinal fluid

Chain of PI3-kinase p110-delta/p85-alpha (P27986 whole entry, one chain of several): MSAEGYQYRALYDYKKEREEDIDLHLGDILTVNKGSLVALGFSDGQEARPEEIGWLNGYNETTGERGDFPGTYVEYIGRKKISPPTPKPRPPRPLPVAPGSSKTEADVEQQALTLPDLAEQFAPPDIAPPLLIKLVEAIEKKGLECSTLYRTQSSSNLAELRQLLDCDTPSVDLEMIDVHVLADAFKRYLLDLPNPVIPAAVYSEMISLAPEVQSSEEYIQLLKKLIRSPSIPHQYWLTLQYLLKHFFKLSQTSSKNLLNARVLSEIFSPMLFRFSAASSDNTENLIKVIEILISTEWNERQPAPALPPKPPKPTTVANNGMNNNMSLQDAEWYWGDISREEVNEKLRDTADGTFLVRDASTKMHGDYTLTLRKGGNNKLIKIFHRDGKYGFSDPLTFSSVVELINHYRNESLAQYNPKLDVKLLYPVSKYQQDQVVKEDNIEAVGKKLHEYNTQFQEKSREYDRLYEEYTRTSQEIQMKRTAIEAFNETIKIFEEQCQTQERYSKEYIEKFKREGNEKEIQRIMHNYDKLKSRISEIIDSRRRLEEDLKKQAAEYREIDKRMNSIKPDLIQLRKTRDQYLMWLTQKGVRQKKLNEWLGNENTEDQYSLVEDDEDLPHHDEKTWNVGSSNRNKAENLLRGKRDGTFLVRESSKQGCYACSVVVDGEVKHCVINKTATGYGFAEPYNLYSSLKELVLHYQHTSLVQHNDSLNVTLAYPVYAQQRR
Chain of Voltage-dependent L-type calcium channel subunit alpha-1C (Q13936 whole entry): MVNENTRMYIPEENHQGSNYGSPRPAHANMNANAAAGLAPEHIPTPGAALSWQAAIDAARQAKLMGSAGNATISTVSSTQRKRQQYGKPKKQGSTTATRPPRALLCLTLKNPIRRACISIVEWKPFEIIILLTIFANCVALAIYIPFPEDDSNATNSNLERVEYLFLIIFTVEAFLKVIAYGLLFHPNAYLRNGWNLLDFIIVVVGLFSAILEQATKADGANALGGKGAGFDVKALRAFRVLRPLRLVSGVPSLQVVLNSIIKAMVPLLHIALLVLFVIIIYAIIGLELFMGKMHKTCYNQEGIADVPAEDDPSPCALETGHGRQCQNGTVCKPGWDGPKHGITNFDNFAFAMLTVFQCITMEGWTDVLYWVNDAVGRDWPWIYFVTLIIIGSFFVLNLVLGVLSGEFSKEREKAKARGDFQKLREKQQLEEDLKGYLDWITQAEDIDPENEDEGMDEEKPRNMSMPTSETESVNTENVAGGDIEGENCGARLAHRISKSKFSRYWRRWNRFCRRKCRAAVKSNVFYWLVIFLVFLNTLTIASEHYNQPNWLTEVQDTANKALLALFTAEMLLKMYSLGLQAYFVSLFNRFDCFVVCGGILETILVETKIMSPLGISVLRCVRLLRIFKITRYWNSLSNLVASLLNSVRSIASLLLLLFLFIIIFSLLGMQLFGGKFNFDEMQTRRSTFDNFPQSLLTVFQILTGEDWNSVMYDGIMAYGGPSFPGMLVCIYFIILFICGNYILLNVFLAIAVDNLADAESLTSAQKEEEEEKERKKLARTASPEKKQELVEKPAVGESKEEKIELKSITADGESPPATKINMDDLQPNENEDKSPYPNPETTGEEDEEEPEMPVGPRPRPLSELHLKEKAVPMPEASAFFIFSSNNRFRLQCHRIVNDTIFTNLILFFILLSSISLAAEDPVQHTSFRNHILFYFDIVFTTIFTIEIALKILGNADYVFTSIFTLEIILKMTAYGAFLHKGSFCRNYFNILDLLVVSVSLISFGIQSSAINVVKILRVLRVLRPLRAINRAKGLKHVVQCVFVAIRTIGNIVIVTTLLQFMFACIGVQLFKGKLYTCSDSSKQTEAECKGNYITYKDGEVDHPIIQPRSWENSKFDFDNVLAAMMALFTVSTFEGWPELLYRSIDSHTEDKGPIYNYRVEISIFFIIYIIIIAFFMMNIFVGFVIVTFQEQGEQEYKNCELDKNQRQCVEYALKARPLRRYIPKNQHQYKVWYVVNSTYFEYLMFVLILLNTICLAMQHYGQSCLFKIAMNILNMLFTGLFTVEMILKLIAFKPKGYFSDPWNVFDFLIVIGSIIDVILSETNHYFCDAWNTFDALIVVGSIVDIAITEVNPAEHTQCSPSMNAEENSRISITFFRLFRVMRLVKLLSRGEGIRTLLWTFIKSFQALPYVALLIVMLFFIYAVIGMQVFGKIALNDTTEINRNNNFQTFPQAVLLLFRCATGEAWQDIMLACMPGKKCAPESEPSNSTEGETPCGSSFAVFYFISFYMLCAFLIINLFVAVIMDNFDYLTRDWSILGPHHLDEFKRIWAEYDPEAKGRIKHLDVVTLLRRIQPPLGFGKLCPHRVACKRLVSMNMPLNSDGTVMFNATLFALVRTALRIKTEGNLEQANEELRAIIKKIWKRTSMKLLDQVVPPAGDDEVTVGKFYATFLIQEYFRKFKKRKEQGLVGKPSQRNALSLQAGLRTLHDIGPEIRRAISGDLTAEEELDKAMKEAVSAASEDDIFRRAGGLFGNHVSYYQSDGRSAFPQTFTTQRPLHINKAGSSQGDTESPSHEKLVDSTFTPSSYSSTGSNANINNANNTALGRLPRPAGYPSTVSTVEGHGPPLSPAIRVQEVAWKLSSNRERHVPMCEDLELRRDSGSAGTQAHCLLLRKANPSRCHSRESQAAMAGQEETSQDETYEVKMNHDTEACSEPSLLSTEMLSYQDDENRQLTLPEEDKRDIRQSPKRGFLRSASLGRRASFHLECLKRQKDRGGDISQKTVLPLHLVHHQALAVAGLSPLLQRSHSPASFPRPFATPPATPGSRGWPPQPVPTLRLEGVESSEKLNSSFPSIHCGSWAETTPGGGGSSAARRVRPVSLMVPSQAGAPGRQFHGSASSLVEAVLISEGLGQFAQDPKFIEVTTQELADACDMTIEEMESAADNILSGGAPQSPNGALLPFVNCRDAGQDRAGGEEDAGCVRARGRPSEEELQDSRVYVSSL

SMILES: CCn1c(-c2cnc(C)nc2)nc2c(N[C@H]3CCN(C(=O)C4CC4)C3)ncnc21
- IC50 [1]: 1.6 nM
- logD [2]: 0.8
- bioavailability [3]: 55%
- IC50 [4]: 50 nM
- IC50 [5]: > 50000 nM
- IC50 [6]: > 50000 nM
- fraction unbound [7]: 0.47
- solubility [8]: 14 mg/mL (≈ 35.7 mM)
